The record followed here is ChEMBL document CHEMBL5608187, “Discovery of pyridoquinoxaline-based new P-gp inhibitors as coadjutant against Multi Drug Resistance in cancer” (Eur J Med Chem, 2024).

Molecules are shown by their SMILES.

Common to all, as to type: cell-based
Data set [1] deals with T1, ATP-dependent translocase ABCB1 (Homo sapiens, UniProt P08183). Nature of the data set: Inhibition of P-gp in human CAKI-2 cells assessed as increase in green fluorescence intensity at 0.1 to 10 uM incubated for 15 mins followed by incubation with EFFLUX-ID Green Detection Reagent and Hoeschst-33342 dye and measured after 30 mins by fluorescence analysis. The settings on record: caki-2, 0.25 h, dose 0.1-10 µM. In short, it runs like this: (§1)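 5000 cells/well in phenol-red-free medium plated 24 h before; compounds 0.1, 1, 10 µM for 15 min, then EFLUXX-ID Green reagent (1:200) plus Hoechst-33342 1 µg/mL, 30 min 37 °C. Widefield imaging; median green intensity from 250 cells per well normalized to untreated wells. Mean ± SD of three wells; one-tailed t-test.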

Data set [2] deals with T1, ATP-dependent translocase ABCB1. In words: Inhibition of P-gp in human HCT-15 cells assessed as increase in green fluorescence intensity at 0.1 to 10 uM incubated for 15 mins followed by incubation with EFFLUX-ID Green Detection Reagent and Hoeschst-33342 dye and measured after 30 mins by fluorescence analysis. The conditions noted are these: hct-15, 0.25 h, dose 0.1-10 µM. An outline of the steps: as §1

The target is the same in data set [3]. In words: Inhibition of P-gp in human A498 cells assessed as increase in green fluorescence intensity at 0.1 to 10 uM incubated for 15 mins followed by incubation with EFFLUX-ID Green Detection Reagent and Hoeschst-33342 dye and measured after 30 mins by fluorescence analysis. The conditions noted are these: a498, 0.25 h, dose 0.1-10 µM. An outline of the steps: as §1

Data set [4] has the same target. Nature of the data set: Inhibition of P-gp in human HT1197 cells assessed as increase in green fluorescence intensity at 0.1 to 10 uM incubated for 15 mins followed by incubation with EFFLUX-ID Green Detection Reagent and Hoeschst-33342 dye and measured after 30 mins by fluorescence analysis. The settings on record: ht1197, 0.25 h, dose 0.1-10 µM. In short, it runs like this:
as §1

T1 sequence (P08183 whole entry): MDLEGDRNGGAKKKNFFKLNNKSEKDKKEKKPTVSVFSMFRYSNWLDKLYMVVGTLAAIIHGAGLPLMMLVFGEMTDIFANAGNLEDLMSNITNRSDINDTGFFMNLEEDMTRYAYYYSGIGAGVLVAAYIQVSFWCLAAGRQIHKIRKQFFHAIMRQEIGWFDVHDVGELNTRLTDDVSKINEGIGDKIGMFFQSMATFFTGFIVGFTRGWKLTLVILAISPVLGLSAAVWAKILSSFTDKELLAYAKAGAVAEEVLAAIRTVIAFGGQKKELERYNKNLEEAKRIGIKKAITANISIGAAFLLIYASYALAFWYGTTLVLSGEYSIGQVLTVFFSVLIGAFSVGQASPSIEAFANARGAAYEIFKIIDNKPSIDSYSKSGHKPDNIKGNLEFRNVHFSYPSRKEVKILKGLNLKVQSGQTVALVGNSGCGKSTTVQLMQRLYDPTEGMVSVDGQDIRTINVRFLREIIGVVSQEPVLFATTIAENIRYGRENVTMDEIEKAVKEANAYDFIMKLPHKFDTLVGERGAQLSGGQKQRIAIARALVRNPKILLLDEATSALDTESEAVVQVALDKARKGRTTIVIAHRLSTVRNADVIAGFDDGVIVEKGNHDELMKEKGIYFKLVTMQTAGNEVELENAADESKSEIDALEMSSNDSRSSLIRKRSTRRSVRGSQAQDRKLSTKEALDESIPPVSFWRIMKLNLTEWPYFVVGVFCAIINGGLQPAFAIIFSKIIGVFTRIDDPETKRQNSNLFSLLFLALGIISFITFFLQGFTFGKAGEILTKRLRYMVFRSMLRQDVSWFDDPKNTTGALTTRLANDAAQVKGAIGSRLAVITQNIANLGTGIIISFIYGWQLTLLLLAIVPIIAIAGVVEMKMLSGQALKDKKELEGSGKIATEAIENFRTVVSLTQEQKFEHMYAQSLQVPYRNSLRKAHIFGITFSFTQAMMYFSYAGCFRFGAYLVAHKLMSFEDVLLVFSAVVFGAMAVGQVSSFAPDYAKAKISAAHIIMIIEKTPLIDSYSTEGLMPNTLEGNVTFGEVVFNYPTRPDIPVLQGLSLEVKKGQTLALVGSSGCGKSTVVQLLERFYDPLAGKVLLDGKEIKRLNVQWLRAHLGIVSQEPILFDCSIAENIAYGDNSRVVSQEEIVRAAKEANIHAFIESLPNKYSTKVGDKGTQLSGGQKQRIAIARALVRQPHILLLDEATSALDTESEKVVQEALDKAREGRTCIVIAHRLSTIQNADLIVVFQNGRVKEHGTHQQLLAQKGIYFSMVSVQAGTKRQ

On to `O=C(Nc1ccc(Cl)c(Cl)c1)c1ccccc1OCc1nc2cc3cccnc3cc2nc1COc1ccccc1C(=O)Nc1ccc(Cl)c(Cl)c1`, for which the “inhibition (INH)” value is “Active” in data set [1], “Active” in data set [2], “Not Active” in data set [3] and “Active” in data set [4].
`N#Cc1ccc(OCc2nc3cc4cccnc4cc3nc2COc2ccc(C#N)cc2)cc1`: the “inhibition (INH)” value was “Active” in data set [1], “Active” in data set [2], “Not Active” in data set [3] and “Active” in data set [4].
Consider `COC(=O)c1ccc(OCc2nc3cc4cccnc4cc3nc2COc2ccc(C(=O)OC)cc2OC)c(OC)c1`, for which the “inhibition (INH)” value is recorded as “Active” in data set [1], “Active” in data set [2], “Not Active” in data set [3] and “Active” in data set [4].
Turning to `COc1ccc(NC(=O)c2cc(Cl)ccc2OCc2nc3cc4cccnc4cc3nc2COc2ccc(Cl)cc2C(=O)Nc2ccc(OC)cc2)cc1`, the “inhibition (INH)” value in data set [1] is “Active”; in data set [2] it was “Active”; in data set [3], “Not Active”; in data set [4] it was “Active”.
Regarding `COc1cc(NC(=O)c2cc(Cl)ccc2OCc2nc3cc4cccnc4cc3nc2COc2ccc(Cl)cc2C(=O)Nc2cc(OC)cc(OC)c2)cc(OC)c1`, the “inhibition (INH)” value in data set [1] is “Active”; in data set [2], “Active”; in data set [3] it was “Not Active”; in data set [4], “Active”.
For the molecule `COc1cc(NC(=O)c2cc(Cl)ccc2OCc2nc3cc4cccnc4cc3nc2COc2ccc(Cl)cc2C(=O)Nc2cc(OC)c(OC)c(OC)c2)cc(OC)c1OC`, the “inhibition (INH)” value in data set [1] is listed as “Active”; in data set [2], “Active”; in data set [3] it was “Not Active”; in data set [4] it was “Active”.
For the molecule `COc1ccc(NC(=O)c2ccccc2OCc2nc3cc4cccnc4cc3nc2COc2ccccc2C(=O)Nc2ccc(OC)cc2)cc1`, the “inhibition (INH)” value in data set [1] is “Active”; in data set [2], “Active”; in data set [3], “Not Active”; in data set [4] it was “Active”.
As for `COC(=O)c1ccccc1SCc1nc2cc3cccnc3cc2nc1CSc1ccccc1C(=O)OC`, the “inhibition (INH)” value in data set [1] is “Active”; in data set [2], “Active”; in data set [3], “Not Active”; in data set [4] it was “Active”.
